Key:
[1] = biological target: Adenosine receptors; A1 & A3 (Homo sapiens) (UniProt P30542+P0DMS8); experiment: Ratio of binding affinity for human adenosine A1 and A3 receptors; type: protein assay
[2] = biological target: T1, Adenosine receptor A3 (Homo sapiens, UniProt P0DMS8); experiment: Binding affinity using [125I]ABA against human Adenosine A3 receptor
T1 sequence (P0DMS8 whole entry): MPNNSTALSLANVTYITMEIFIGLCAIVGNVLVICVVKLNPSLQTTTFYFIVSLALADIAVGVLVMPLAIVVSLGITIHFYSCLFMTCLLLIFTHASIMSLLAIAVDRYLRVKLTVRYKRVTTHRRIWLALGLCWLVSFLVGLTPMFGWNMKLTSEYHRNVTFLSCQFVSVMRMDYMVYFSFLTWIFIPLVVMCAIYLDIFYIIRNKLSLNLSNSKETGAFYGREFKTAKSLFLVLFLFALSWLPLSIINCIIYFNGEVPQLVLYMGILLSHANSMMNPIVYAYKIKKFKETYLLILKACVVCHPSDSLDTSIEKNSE

[3] = Tested for pKa value of compound; type: physicochemical
[4] = biological target: T2, Adenosine receptor A1 (Homo sapiens, UniProt P30542); experiment: Binding affinity using [125I]ABA against human Adenosine A1 receptor
T2 sequence (P30542 whole entry): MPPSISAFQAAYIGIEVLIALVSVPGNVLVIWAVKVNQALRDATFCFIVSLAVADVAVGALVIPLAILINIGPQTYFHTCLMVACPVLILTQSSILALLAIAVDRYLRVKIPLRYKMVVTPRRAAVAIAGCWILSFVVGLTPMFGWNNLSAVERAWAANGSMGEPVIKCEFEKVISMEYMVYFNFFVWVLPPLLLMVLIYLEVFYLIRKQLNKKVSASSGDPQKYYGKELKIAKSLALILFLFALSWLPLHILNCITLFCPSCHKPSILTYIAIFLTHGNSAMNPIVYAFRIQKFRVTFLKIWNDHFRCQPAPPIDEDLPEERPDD

[5] = biological target: T1, Adenosine receptor A3; experiment: Inhibition of isoproterenol-stimulated cAMP accumulation in HEK 293 cells expressing human Adenosine A3 receptor; type: functional, cell-based, HEK293
Outline: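 Functional assay in HEK 293 cells with recombinant human A3 receptors. Cells are stimulated with isoproterenol, and the drop in cAMP accumulation is measured over a concentration–response range. EC50 comes from the curve. Mean and SEM of three experiments, each run in duplicate.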

Compound	Ratio [1]	Ki [2] [µM]	pKa [3]	Ki [4] [µM]	EC50 [5] [µM]
CNC(=O)[C@H]1O[C@@H](n2cnc3c(NC)ncnc32)[C@H](O)[C@@H]1N	194	0.12	–	–	–
CNC(=O)[C@H]1O[C@@H](n2cnc3c(NCc4cc(Cl)ccc4OCc4cc(C)no4)ncnc32)[C@H](O)[C@@H]1N	–	0.0058	6.25	7.3	0.0034
CNC(=O)[C@H]1O[C@@H](n2cnc3c(NCc4cc(Cl)ccc4OCc4cc(C)no4)ncnc32)[C@H](O)[C@@H]1O	42	0.0016	–	0.068	–
CNC(=O)[C@H]1O[C@@H](n2cnc3c(NC)ncnc32)[C@H](O)[C@@H]1O	13	0.0048	–	0.065	–
CNC(=O)[C@H]1O[C@@H](n2cnc3c(NCc4cccc(I)c4)ncnc32)[C@H](O)[C@@H]1N	64	0.072	–	4.6	–
